Experimental data published in ChEMBL document CHEMBL4610116, “Salicylanilide Analog Minimizes Relapse of Clostridioides difficile Infection in Mice” (J Med Chem, 2020).
≈ marks a conversion by molar mass, not a printed value. Calls of active or inactive are those of the source. The rule behind the calls is not given here.

Tests used:
Clostridioides difficile [1] = experiment: (§1) Suppression of relapse of Clostridioides difficile 630 infection in cefoperazone-treated C57BL/6J mouse model of recurrent Clostridioides difficile 630 infection assessed as reduction in toxin activity in cecal content at 5 mg/kg, po for 5 days from day 4 to 9 after infection with spores measured on day day 14; format: functional, organism-based
Summary of the method: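 Mice challenged with strain 630 spores after cefoperazone; drug given 5 mg/kg by gavage, days 4–9, vehicle hydroxypropyl-cyclodextrin. Cecal content at day 14 diluted 1:10 in PBS, filtered, then serially diluted to 10⁻⁶. Dilutions preincubated 40 min at room temperature with PBS or antitoxin, then added to Vero cells overnight at 37°C. Titer is the reciprocal of the highest dilution rounding 80% of cells.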

[2] = (§2) Effect on gut microbiota in cefoperazone-treated C57BL/6J mouse model of recurrent Clostridioides difficile 630 infection assessed as increase in abundance of group-Ruminococcaceae at 5 mg/kg, po for 5 days from day 4 to 9 after infection with spores measured on day day 14 by 16S rRNA Illumina sequencing analysis; format: ADME, organism-based; conditions: in vivo, 120 h
Summary of the method: (§3)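 Recurrent CDI model in cefoperazone-treated C57BL/6J mice challenged with strain 630 and gavaged on days 4–9 (n = 6 per group). Cecal tissue snips collected at necropsy underwent 16S rRNA gene community sequencing on Illumina MiSeq.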

[3] = Cytotoxicity in HEK293T/17 cells assessed as reduction in cell viability incubated for 16 hrs by MTS assay; format: cell-based; conditions: human
Summary of the method: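 HEK 293T/17 cells seeded at 2 × 10⁴ per well in DMEM and allowed to adhere 24 h at 37°C, 5% CO₂. Exposed to 0.020–40 µM compound in DMEM for 16 h, then MTS read-out after 1 h at 37°C. Normalized to untreated cells and to 0.2 mM digitonin; duplicates.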

[4] = Instantaneous volume of distribution in non-antibioticc-treated C57Bl/6J mouse at 0.3 mg/kg, iv and measured after 5 mins to 24 hrs by LC/MS-SRM analysis; format: ADME, organism-based; conditions: in vivo
Summary of the method: (§4)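 Non-antibiotic-treated C57Bl/6J mice given a single i.v. dose of 0.3 mg/kg; n = 3 per time point. Bled at 5, 10, 30 min and 1, 2, 4, 8, 24 h. Plasma mixed with 2 volumes acetonitrile containing internal standard, centrifuged, supernatant quantified by LC/MS-SRM.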

Clostridioides difficile [5] = experiment: as §1, with “microbial load (total vegetative cells plus spores)” for “toxin activity”; format: functional, organism-based
Summary of the method: (§5)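 Five-week-old C57BL/6J mice of both sexes given cefoperazone 0.5 mg/ml in drinking water for 5 days, then a 2-day washout. Oral challenge with C. difficile 630 spores on day 0. Oral gavage in 2-(hydroxypropyl)-cyclodextrin vehicle on days 4–9; n = 6 per group. Body weight recorded daily. Feces or cecal contents suspended 1:10 in PBS, serially diluted and plated on TCCFA, incubated anaerobically at 37°C for 24 h; results as CFU/g.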

[6] = MRT in cefoperazone-treated C57Bl/6J mouse at 1 mg/kg, po dosed each day for 5 days by LC/MS-SRM analysis; format: ADME, organism-based; conditions: in vivo
Summary of the method: (§6)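 C57Bl/6J mice pre-treated with cefoperazone 0.5 mg/mL in drinking water for 10 days, then a 2-day washout. Oral dose of 1 mg/kg given daily for 5 days. Bled at 5, 10, 30 min and 1, 2, 4, 10, 24 h after dosing on the first and final days; n = 3 per time point. Plasma mixed with 2 volumes acetonitrile containing internal standard, centrifuged, supernatant analysed by LC/MS-SRM.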

[7] = Toxicity in sheep RBC assessed as induction of hemolysis at 0.625 to 80 uM incubated for 1 hr at 37 degC relative to control; format: cell-based, Ovis aries, Erythrocyte; conditions: sheep red blood cells (erythrocytes), read-out: Activity
Summary of the method: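 Sheep erythrocytes washed three times in PBS pH 7.4. A 3% suspension mixed 1:1 with compound in PBS, final 0.625–80 µM, for 1 h at 37°C. Centrifuged at 500 × g and supernatant absorbance read at 540 nm. 1% Triton X-100 served as positive control and 1.6% DMSO in PBS as negative control.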

[8] = Half life in cefoperazone-treated C57Bl/6J mouse at 1 mg/kg, po dosed each day for 5 days by LC/MS-SRM analysis; format: ADME, organism-based; conditions: in vivo; summary of the method: as §6
[9] = MRT in non-antibioticc-treated C57Bl/6J mouse at 0.3 mg/kg, iv and measured after 5 mins to 24 hrs by LC/MS-SRM analysis; format: ADME, organism-based; conditions: in vivo; summary of the method: as §4
[10] = Tmax in non-antibioticc-treated C57Bl/6J mouse at 0.3 mg/kg, iv and measured after 5 mins to 24 hrs by LC/MS-SRM analysis; format: ADME, organism-based; conditions: in vivo; summary of the method: as §4
[11] = Cmax in non-antibioticc-treated C57Bl/6J mouse at 0.3 mg/kg, iv and measured after 5 mins to 24 hrs by LC/MS-SRM analysis; format: ADME, organism-based; design: dose 0.3 mg/kg, route intravenous; conditions: in vivo; summary of the method: as §4
[12] = Half life in non-antibioticc-treated C57Bl/6J mouse at 0.3 mg/kg, iv and measured after 5 mins to 24 hrs by LC/MS-SRM analysis; format: ADME, organism-based; conditions: in vivo; summary of the method: as §4
Clostridioides difficile [13] = experiment: as §1, with “microbial load (total vegetative cells plus spores)” for “toxin activity in cecal content”, “9” for “day 14”; format: functional, organism-based; summary of the method: as §5
Clostridioides difficile [14] = experiment: as §1, with “incidence of animals with microbial load (total vegetative cells plus spores) load below the limit of detection” for “reduction in toxin activity in cecal content”, “13 post drug cessation” for “day 14”; format: functional; summary of the method: as §5
[15] = Ratio of Cmin in cecum of cefoperazone-treated C57Bl/6J mouse at 1 mg/kg, po dosed each day for 5 days and measured over 24 hrs post last dose by LC/MS-SRM analysis to MIC for antimicrobial activity against Clostridioides difficile CD10463 incubated for 20 to 24 hrs by broth microdilution method; format: ADME, organism-based; conditions: in vivo
[16] = Oral bioavailability in cefoperazone-treated C57Bl/6J mouse at 1 mg/kg dosed each day for 5 days by LC/MS-SRM analysis; format: ADME, organism-based; conditions: in vivo
[17] = AUC in cefoperazone-treated C57Bl/6J mouse at 1 mg/kg, po dosed each day for 5 days by LC/MS-SRM analysis; format: ADME, organism-based; conditions: in vivo; summary of the method: as §6
Clostridioides difficile [18] = experiment: Antimicrobial activity against Clostridioides difficile CD10463 incubated for 20 to 24 hrs by broth microdilution method; format: functional
Summary of the method: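 Broth microdilution in pre-reduced BHIS using two-fold serial dilutions and ~5 × 10⁵ cfu/mL inoculum. Incubated 20–24 h at 37°C, anaerobic (8% H₂, 8% CO₂, 84% N₂). MIC read by the Lambert-Pearson method; duplicates.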

[19] = Cmax in cecum of cefoperazone-treated C57Bl/6J mouse at 1 mg/kg, po dosed each day for 5 days and measured at 4 hrs post last dose by LC/MS-SRM analysis; format: ADME, organism-based, Caecum; design: dose 1 mg/kg, route oral
Summary of the method: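 Cefoperazone-pretreated mice (0.5 mg/mL in drinking water, 10 days; 2-day washout) dosed orally at 1 mg/kg daily for 5 days. On the final day, mice euthanized at 30 min, 4 h and 24 h post-dose and cecal contents collected. Samples homogenized in 4 volumes acetonitrile containing internal standard, centrifuged, supernatant analysed by LC/MS-SRM.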

[20] = as §2, with “Lachnospiraceae” for “group-Ruminococcaceae”; format: ADME, organism-based; conditions: in vivo, 120 h; summary of the method: as §3

In the case of `O=C(Nc1cc(C(F)(F)F)c(Oc2ccc(Cl)cc2)c(C(F)(F)F)c1)c1cc(Cl)cc(Cl)c1O`, the Activity (Clostridioides difficile [1]) is reported as “Active”, the Activity [2] is reported as “Non-Toxic” and the Activity [3] is reported as greater than 2.5 µM. The Vc [4] was 8.5 mL, the Activity (Clostridioides difficile [5]) was “Active” and the MRT [6] was 9.7 h. The hemolysis at 1 h, up to 80 µM [7] was less than 2%, the half-life [8] was 10.7 h and the MRT [9] was 5.26 h. The Tmax [10] was 0.17 h, the Cmax [11] was 1.63 µM and the half-life [12] was 5 h. For the same compound, the Activity (Clostridioides difficile [13]) was “Active”, the Activity (Clostridioides difficile [14]) was 50% and the Ratio [15] was 100. It also gave a bioavailability [16] of 76%, an AUC at 120 h [17] of 23.2 µM·h and an MIC (Clostridioides difficile [18]) of 0.03 µM (≈ 0.0163 µg/mL). The Cmax [19] was 50 µM and the Activity [20] was “Non-Toxic”.
